Assay results reported in ChEMBL document CHEMBL5724801, “EUbOPEN Chemogenomics Library - Multiplex” (2024).
Several values for one entry are separate records, joined by “and”; a condition that tells them apart may be missing. Equal values may be shown once.

Test system: Fibroblast
Experiment: Multiplex assay against human fibroblast
Assay type: toxicity, cell-based
Method in brief: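 Cells were classed with CellPathfinder machine-learning gating, first as Hoechst high-intensity objects or normal cells, then (normal cells) as healthy, pyknosed or fragmented nuclei, and finally (pyknosed cells) as mitotic or apoptotic. Staining of live cells at seeding used Hoechst33342, BioTracker Green Microtubule Cytoskeleton Dye, MitoTracker Red and Annexin V Alexa Fluor 680, with imaging on a CQ1 microscope at 37°C and 5% CO2 after compound addition. Tubulin, mitochondrial-mass and membrane-permeability phenotypes are per cents of healthy-nucleus cells.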

[1] = 12 h, 1 µM, compound concentration 1 uM
[2] = 12 h, 10 µM, compound concentration 10 uM
[3] = 24 h, 1 µM, compound concentration 1 uM
[4] = 24 h, 10 µM, compound concentration 10 uM
[5] = 48 h, 1 µM, compound concentration 1 uM
[6] = 48 h, 10 µM, compound concentration 10 uM

**Q.** How did the “Population Apoptotic (%)” value [1] turn out when `O=C(Nc1cc(C(F)(F)F)cc(C(F)(F)F)c1)c1cc(Cl)ccc1O` [IMD-0354] was run?
**A.** 6.12% and 12.9%

**Q.** And the “Population Fragmented Nuclei (%)” value [1]?
**A.** 11.69% and 4.09%

**Q.** And the “Population Healthy Nuclei (%)” value [1]?
**A.** 56.49% and 77.78%

**Q.** And the “Population Hoechst High Intensity Objects (%)” value [1]?
**A.** 0%

**Q.** And the “Population Membrane Permeable-Phenotype (%)” value [1]?
**A.** 4.6% and 8.27%

**Q.** And the “Population Mitochondria Different-Phenotype (%)” value [1]?
**A.** 6.9% and 2.26%

**Q.** What about the “Population Mitotic Cells (%)” value [1] of the same molecule?
**A.** 93.88% and 87.1%

**Q.** And the “Population Normal (%)” value [1]?
**A.** 100%

**Q.** And the “Population Pyknosed Nuclei (%)” value [1]?
**A.** 31.82% and 18.13%

**Q.** What about the “Population Tubulin-Different-Phenotype (%)” value [1] of the same molecule?
**A.** 8.05% and 22.56%

**Q.** And the “Total Cell Count” value [1]?
**A.** 154 and 171

**Q.** And the “Population Apoptotic (%)” value [2]?
**A.** 0% and 6.33%

**Q.** And the “Population Fragmented Nuclei (%)” value [2]?
**A.** 23.45% and 22.08%

**Q.** And the “Population Healthy Nuclei (%)” value [2]?
**A.** 49.56% and 45%

**Q.** And the “Population Hoechst High Intensity Objects (%)” value [2]?
**A.** 0%

**Q.** What about the “Population Membrane Permeable-Phenotype (%)” value [2] of the same molecule?
**A.** 3.57% and 2.78%

**Q.** What about the “Population Mitochondria Different-Phenotype (%)” value [2] of the same molecule?
**A.** 0% and 6.48%

**Q.** What about the “Population Mitotic Cells (%)” value [2] of the same molecule?
**A.** 100% and 93.67%

**Q.** What about the “Population Normal (%)” value [2] of the same molecule?
**A.** 100%

**Q.** What about the “Population Pyknosed Nuclei (%)” value [2] of the same molecule?
**A.** 26.99% and 32.92%

**Q.** And the “Total Cell Count” value [2]?
**A.** 226 and 240

**Q.** What about the “Population Apoptotic (%)” value [3] of the same molecule?
**A.** 9.09% and 16.33%

**Q.** What about the “Population Fragmented Nuclei (%)” value [3] of the same molecule?
**A.** 10.5% and 2.76%

**Q.** What about the “Population Healthy Nuclei (%)” value [3] of the same molecule?
**A.** 59.12% and 70.17%

**Q.** And the “Population Hoechst High Intensity Objects (%)” value [3]?
**A.** 0%

**Q.** And the “Population Membrane Permeable-Phenotype (%)” value [3]?
**A.** 8.41% and 8.66%

**Q.** And the “Population Mitochondria Different-Phenotype (%)” value [3]?
**A.** 2.8% and 0.79%

**Q.** And the “Population Mitotic Cells (%)” value [3]?
**A.** 90.91% and 83.67%

**Q.** What about the “Population Normal (%)” value [3] of the same molecule?
**A.** 100%

**Q.** And the “Population Pyknosed Nuclei (%)” value [3]?
**A.** 30.39% and 27.07%

**Q.** What about the “Population Tubulin-Different-Phenotype (%)” value [3] of the same molecule?
**A.** 14.02% and 25.2%

**Q.** And the “Total Cell Count” value [3]?
**A.** 181

**Q.** What about the “Population Apoptotic (%)” value [4] of the same molecule?
**A.** 7.58% and 18.81%

**Q.** What about the “Population Fragmented Nuclei (%)” value [4] of the same molecule?
**A.** 25.35% and 26.19%

**Q.** And the “Population Healthy Nuclei (%)” value [4]?
**A.** 44.24% and 33.73%

**Q.** What about the “Population Hoechst High Intensity Objects (%)” value [4] of the same molecule?
**A.** 0%

**Q.** And the “Population Mitochondria Different-Phenotype (%)” value [4]?
**A.** 0% and 1.18%

**Q.** And the “Population Mitotic Cells (%)” value [4]?
**A.** 92.42% and 81.19%

**Q.** What about the “Population Normal (%)” value [4] of the same molecule?
**A.** 100%

**Q.** What about the “Population Pyknosed Nuclei (%)” value [4] of the same molecule?
**A.** 30.41% and 40.08%

**Q.** What about the “Total Cell Count” value [4] of the same molecule?
**A.** 217 and 252

**Q.** What about the “Population Apoptotic (%)” value [5] of the same molecule?
**A.** 7.14% and 17.65%

**Q.** And the “Population Fragmented Nuclei (%)” value [5]?
**A.** 19.1% and 8.99%

**Q.** What about the “Population Healthy Nuclei (%)” value [5] of the same molecule?
**A.** 49.44% and 71.91%

**Q.** And the “Population Hoechst High Intensity Objects (%)” value [5]?
**A.** 0%

**Q.** And the “Population Membrane Permeable-Phenotype (%)” value [5]?
**A.** 5.68% and 16.41%

**Q.** What about the “Population Mitochondria Different-Phenotype (%)” value [5] of the same molecule?
**A.** 9.09% and 0%

**Q.** And the “Population Mitotic Cells (%)” value [5]?
**A.** 92.86% and 82.35%

**Q.** And the “Population Normal (%)” value [5]?
**A.** 100%

**Q.** What about the “Population Pyknosed Nuclei (%)” value [5] of the same molecule?
**A.** 31.46% and 19.1%

**Q.** And the “Population Tubulin-Different-Phenotype (%)” value [5]?
**A.** 18.18% and 32.03%

**Q.** And the “Total Cell Count” value [5]?
**A.** 178

**Q.** What about the “Population Apoptotic (%)” value [6] of the same molecule?
**A.** 32.47% and 70.37%

**Q.** What about the “Population Fragmented Nuclei (%)” value [6] of the same molecule?
**A.** 33.5%

**Q.** And the “Population Healthy Nuclei (%)” value [6]?
**A.** 28% and 39.5%

**Q.** What about the “Population Hoechst High Intensity Objects (%)” value [6] of the same molecule?
**A.** 0%

**Q.** And the “Population Membrane Permeable-Phenotype (%)” value [6]?
**A.** 17.86% and 22.78%

**Q.** What about the “Population Mitochondria Different-Phenotype (%)” value [6] of the same molecule?
**A.** 1.79% and 2.53%

**Q.** What about the “Population Mitotic Cells (%)” value [6] of the same molecule?
**A.** 67.53% and 29.63%

**Q.** And the “Population Normal (%)” value [6]?
**A.** 100%

**Q.** And the “Population Pyknosed Nuclei (%)” value [6]?
**A.** 38.5% and 27%

**Q.** And the “Population Tubulin-Different-Phenotype (%)” value [6]?
**A.** 26.79% and 75.95%

**Q.** And the “Total Cell Count” value [6]?
**A.** 200

**Q.** What does the source list for `CC[C@H]1OC(=O)[C@H](C)[C@@H](O[C@H]2C[C@@](C)(OC)[C@@H](O)[C@H](C)O2)[C@H](C)[C@@H](O[C@@H]2O[C@H](C)C[C@H](N(C)C)[C@H]2O)[C@@]2(C)CC(C)=C(O2)[C@H](C)[C@@H](O)[C@]1(C)O`?
**A.** Population Apoptotic (%) [1]: 37% and 46%; Population Fragmented Nuclei (%) [1]: 13% and 23%; Population Healthy Nuclei (%) [1]: 72% and 57%; Population Hoechst High Intensity Objects (%) [1]: 2% and 3%; Population Membrane Permeable-Phenotype (%) [1]: 0% and 9%; Population Mitochondria Different-Phenotype (%) [1]: 8% and 6%; Population Mitotic Cells (%) [1]: 62% and 53%; Population Normal (%) [1]: 97% and 96%; Population Pyknosed Nuclei (%) [1]: 13% and 18%; Population Tubulin-Different-Phenotype (%) [1]: 40% and 53%; Total Cell Count [1]: 176 and 170; Population Apoptotic (%) [2]: 48% and 40%; Population Fragmented Nuclei (%) [2]: 24% and 41%; Population Healthy Nuclei (%) [2]: 63% and 33%; Population Hoechst High Intensity Objects (%) [2]: 3% and 4%; Population Membrane Permeable-Phenotype (%) [2]: 0% and 14%; Population Mitochondria Different-Phenotype (%) [2]: 25% and 11%; Population Mitotic Cells (%) [2]: 52% and 59%; Population Normal (%) [2]: 96% and 95%; Population Pyknosed Nuclei (%) [2]: 12% and 25%; Population Tubulin-Different-Phenotype (%) [2]: 86% and 73%; Total Cell Count [2]: 205 and 133; Population Apoptotic (%) [3]: 52% and 46%; Population Fragmented Nuclei (%) [3]: 18% and 29%; Population Healthy Nuclei (%) [3]: 69% and 52%; Population Hoechst High Intensity Objects (%) [3]: 4% and 3%; Population Membrane Permeable-Phenotype (%) [3]: 0% and 7%; Population Mitochondria Different-Phenotype (%) [3]: 7% and 5%; Population Mitotic Cells (%) [3]: 47% and 53%; Population Normal (%) [3]: 95% and 96%; Population Pyknosed Nuclei (%) [3]: 12% and 17%; Population Tubulin-Different-Phenotype (%) [3]: 45% and 36%; Total Cell Count [3]: 173 and 176; Population Apoptotic (%) [4]: 52% and 46%; Population Fragmented Nuclei (%) [4]: 22% and 40%; Population Healthy Nuclei (%) [4]: 69% and 39%; Population Hoechst High Intensity Objects (%) [4]: 2% and 1%; Population Membrane Permeable-Phenotype (%) [4]: 0% and 8%; Population Mitotic Cells (%) [4]: 47% and 53%; Population Normal (%) [4]: 97% and 98%; Population Pyknosed Nuclei (%) [4]: 8% and 20%; Population Tubulin-Different-Phenotype (%) [4]: 89% and 81%; Total Cell Count [4]: 199 and 127; Population Apoptotic (%) [5]: 55% and 56%; Population Fragmented Nuclei (%) [5]: 17% and 32%; Population Healthy Nuclei (%) [5]: 71% and 54%; Population Hoechst High Intensity Objects (%) [5]: 3% and 2%; Population Membrane Permeable-Phenotype (%) [5]: 0% and 7%; Population Mitochondria Different-Phenotype (%) [5]: 9% and 5%; Population Mitotic Cells (%) [5]: 44% and 43%; Population Normal (%) [5]: 96% and 97%; Population Pyknosed Nuclei (%) [5]: 11% and 13%; Population Tubulin-Different-Phenotype (%) [5]: 57% and 56%; Total Cell Count [5]: 168 and 173; Population Apoptotic (%) [6]: 84% and 58%; Population Fragmented Nuclei (%) [6]: 24% and 43%; Population Healthy Nuclei (%) [6]: 68% and 47%; Population Hoechst High Intensity Objects (%) [6]: 8% and 7%; Population Membrane Permeable-Phenotype (%) [6]: 0% and 6%; Population Mitotic Cells (%) [6]: 15% and 41%; Population Normal (%) [6]: 91% and 92%; Population Pyknosed Nuclei (%) [6]: 6% and 9%; Population Tubulin-Different-Phenotype (%) [6]: 91% and 78%; Total Cell Count [6]: 216 and 139
